# According to ChEMBL document CHEMBL3108713, “Identification of ML251, a Potent Inhibitor of T. brucei and T. cruzi Phosphofructokinase” (ACS Med Chem Lett, 2014):
# Tests used:
# [1] = biological target: T1, ATP-dependent 6-phosphofructokinase (Trypanosoma brucei, UniProt O15648); experiment: Inhibition of Trypanosoma brucei PFK-mediated ADP production using ATP/fructose-6-phosphate as substrate by luciferase based luminescence assay
# T1 sequence (O15648 whole entry): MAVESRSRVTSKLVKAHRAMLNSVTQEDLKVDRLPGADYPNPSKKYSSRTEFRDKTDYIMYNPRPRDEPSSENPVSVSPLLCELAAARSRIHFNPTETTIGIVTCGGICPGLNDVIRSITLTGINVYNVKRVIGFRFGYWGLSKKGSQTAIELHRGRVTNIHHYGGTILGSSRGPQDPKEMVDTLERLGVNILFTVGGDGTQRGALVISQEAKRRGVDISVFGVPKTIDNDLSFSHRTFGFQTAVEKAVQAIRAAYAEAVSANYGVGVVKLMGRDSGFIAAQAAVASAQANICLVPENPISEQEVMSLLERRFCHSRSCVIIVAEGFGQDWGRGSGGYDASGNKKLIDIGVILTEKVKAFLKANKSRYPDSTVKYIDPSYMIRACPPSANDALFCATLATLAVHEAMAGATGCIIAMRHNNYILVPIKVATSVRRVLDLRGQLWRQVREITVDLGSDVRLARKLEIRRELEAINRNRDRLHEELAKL
# Outline: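 Recombinant enzyme; ADP formed by PFK detected with modified luciferase (ADP-Glo) luminescent end-point in 1536-well format.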
# [2] = biological target: T2, ATP-dependent 6-phosphofructokinase (Trypanosoma cruzi, UniProt Q4E657); experiment: Inhibition of Trypanosoma cruzi PFK
# T2 sequence (Q4E657 whole entry): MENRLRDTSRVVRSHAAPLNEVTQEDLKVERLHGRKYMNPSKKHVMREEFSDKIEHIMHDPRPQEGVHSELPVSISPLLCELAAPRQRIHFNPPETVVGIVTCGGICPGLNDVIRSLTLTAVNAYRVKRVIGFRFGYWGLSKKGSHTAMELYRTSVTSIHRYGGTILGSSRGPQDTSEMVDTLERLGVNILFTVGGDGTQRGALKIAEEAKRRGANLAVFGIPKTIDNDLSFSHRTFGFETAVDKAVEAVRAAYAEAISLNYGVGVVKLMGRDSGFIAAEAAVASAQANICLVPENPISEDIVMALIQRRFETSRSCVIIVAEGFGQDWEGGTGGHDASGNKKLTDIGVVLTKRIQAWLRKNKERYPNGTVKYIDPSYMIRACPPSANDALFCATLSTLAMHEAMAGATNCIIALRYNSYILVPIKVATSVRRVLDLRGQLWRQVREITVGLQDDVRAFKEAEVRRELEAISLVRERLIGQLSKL
# [3] = biological target: T3, ATP-dependent 6-phosphofructokinase (Trypanosoma brucei) (UniProt O15648); experiment: Inhibition of Trypanosoma brucei PFK-mediated ADP production using ATP/fructose-6-phosphate as substrate at 57 uM by luciferase based luminescence assay
# T3 sequence (whole entry): T1 sequence (O15648 whole entry)
# Outline: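 Recombinant T. brucei PFK; ADP formed by the enzyme is converted to a luminescent signal by a modified luciferase ADP-Glo detection, read at end point.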
# [4] = biological target: T4, ATP-dependent 6-phosphofructokinase (Trypanosoma cruzi) (UniProt Q4E657); experiment: Inhibition of Trypanosoma cruzi PFK at 57 uM
# T4 sequence (whole entry): T2 sequence (Q4E657 whole entry)
# Outline: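 PFK activity is measured by coupling ADP production to ADP-Glo luciferase luminescence at end point. Percent inhibition is recorded at 57 μM, the highest concentration of the dose series, with at least 3 separate experiments averaged.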
IC50 [1] [µM],IC50 [2] [µM],inhibition [3] [%],inhibition [4] [%],SMILES
36.6,20.6,> 80,> 80,Cc1cc(NS(=O)(=O)c2ccc(NC(=O)Cc3ccccc3)cc2)no1
16.3,16.3,> 80,> 80,O=C(Cc1ccc(Cl)c(Cl)c1)Nc1ccc(S(=O)(=O)Nc2ccccc2)cc1
18.3,6.5,> 80,> 80,Cc1cc(NS(=O)(=O)c2ccc(NC(=O)Cc3ccc(C)c(C)c3)cc2)no1
5.17,6.51,> 80,> 80,Cc1cc(NS(=O)(=O)c2ccc(NC(=O)CCc3ccc(Cl)c(Cl)c3)cc2)no1
2.31,1.16,> 80,> 80,Cc1cc(NS(=O)(=O)c2ccc(NC(=O)Cc3ccc(Cl)c(Cl)c3)cc2)n(C)n1
33,13,> 80,> 80,Cc1cc(NS(=O)(=O)C2CCN(C(=O)Cc3ccc(Cl)c(Cl)c3)CC2)no1
2.91,2.06,> 80,> 80,Cc1cc(N(C)S(=O)(=O)c2ccc(NC(=O)Cc3ccc(Cl)c(Cl)c3)cc2)no1
0.26,0.58,> 80,> 80,O=C(Cc1ccc(Cl)c(Cl)c1)Nc1ccc(S(=O)(=O)Nc2cccc(C(=O)O)c2)cc1
1.46,1.63,> 80,> 80,O=C(Cc1ccc(Cl)c(Cl)c1)Nc1ccc(S(=O)(=O)Nc2cccc(O)c2)cc1
> 57,20.6,,> 80,COc1ccc(CC(=O)Nc2ccc(S(=O)(=O)Nc3cc(C)on3)cc2)cc1C
36.6,36.5,> 80,> 80,Cc1cc(NS(=O)(=O)c2ccc(NC(=O)C(C)(C)c3ccc(Cl)c(Cl)c3)cc2)no1
32.6,16.3,> 80,> 80,Cc1cc(NS(=O)(=O)CCNC(=O)Cc2ccc(Cl)c(Cl)c2)no1
1.83,1.46,> 80,> 80,Cc1cc(NS(=O)(=O)c2ccc(NC(=O)Cc3ccc(Cl)cc3)cc2)no1

# Second part, the compound before the results:
SMILES,IC50 [1] [µM],IC50 [2] [µM],inhibition [3] [%],inhibition [4] [%]
Cc1cc(NC(=O)c2ccc(NC(=O)Cc3ccc(Cl)c(Cl)c3)cc2)no1,> 57,> 57,,
Cc1cc(NS(=O)(=O)c2ccc(NC(=O)Cc3ccc(Cl)c(F)c3)cc2)no1,0.7,0.65,> 80,> 80
O=C(Cc1ccc(Cl)c(Cl)c1)Nc1ccc(S(=O)(=O)Nc2nncs2)cc1,0.112,0.052,> 80,> 80
Cc1cc(NS(=O)(=O)c2ccc(NC(=O)Cc3ccc(F)c(Cl)c3)cc2)no1,0.73,0.46,> 80,> 80
Cc1cc(NS(=O)(=O)c2ccc(NC(=O)c3ccc(Cl)c(Cl)c3)cc2)no1,14.6,20.6,> 80,> 80
Cc1cc(NS(=O)(=O)Cc2ccc(NC(=O)Cc3ccc(Cl)c(Cl)c3)cc2)no1,2.59,3.26,> 80,> 80
COc1ccc(CC(=O)Nc2ccc(S(=O)(=O)Nc3cc(C)on3)cc2)cc1OC,> 57,> 57,,
O=C(Cc1ccc(F)c(Cl)c1)Nc1ccc(S(=O)(=O)Nc2nccs2)cc1,0.024,0.12,> 80,> 80
O=C(Cc1ccc(Cl)c(Cl)c1)Nc1ccc(S(=O)(=O)O)cc1,0.65,0.46,> 80,> 80
Cc1cc(NS(=O)(=O)c2cccc(NC(=O)Cc3ccc(Cl)c(Cl)c3)c2)no1,16.3,16.3,> 80,> 80
Cc1cc(NS(=O)(=O)c2ccc(C(=O)NCc3ccc(Cl)c(Cl)c3)cc2)no1,5.16,2.91,> 80,> 80
O=C(Cc1ccc(Cl)c(Cl)c1)Nc1ccc(S(=O)(=O)Nc2ccc(C(=O)O)cc2)cc1,0.16,0.29,> 80,> 80
CCOC(=O)c1cccc(NS(=O)(=O)c2ccc(NC(=O)Cc3ccc(Cl)c(Cl)c3)cc2)c1,> 57,> 57,,
Cc1cc(NS(=O)(=O)c2ccc(NS(=O)(=O)Cc3ccc(Cl)c(Cl)c3)cc2)no1,37,> 57,> 80,
Cc1cc(NS(=O)(=O)c2ccc(NC(=O)Cc3ccc(Cl)c(C(F)(F)F)c3)cc2)no1,0.68,0.92,> 80,> 80
Cc1cc(NS(=O)(=O)c2ccc(NC(=O)Cc3ccc(C)c(F)c3)cc2)no1,5.8,4.6,> 80,> 80
Cc1cc(NS(=O)(=O)c2ccc(NCCc3ccc(Cl)c(Cl)c3)cc2)no1,6,16.3,> 80,> 80
O=C(Cc1ccc(Cl)c(Cl)c1)Nc1ccc(S(=O)(=O)Nc2cncnc2)cc1,0.82,0.73,> 80,> 80
Cc1cc(NS(=O)(=O)c2ccc(NC(=O)Cc3ccc4ccccc4c3)cc2)no1,6.51,1.83,> 80,> 80
Cc1cc(NS(=O)(=O)c2ccc(N(C)C(=O)Cc3ccc(Cl)c(Cl)c3)cc2)no1,6.51,1.3,> 80,> 80
Cc1cc(NS(=O)(=O)c2ccc(NC(=O)Cc3cccc(Cl)c3)cc2)no1,7.3,2.59,> 80,> 80
O=C(Cc1ccc(Cl)c(Cl)c1)Nc1ccc(S(=O)(=O)Nc2cc[nH]n2)cc1,0.52,0.73,> 80,> 80
O=C(Cc1ccc(Cl)c(Cl)c1)Nc1ccc(S(=O)(=O)Nc2nccs2)cc1,0.079,0.041,> 80,> 80
Cc1cc(NS(=O)(=O)c2ccc(NC(=O)Cc3ccc(Cl)cc3Cl)cc2)no1,4.61,14.6,> 80,> 80
Cc1cc(NC(=O)c2csc(NC(=O)Cc3ccc(Cl)c(Cl)c3)n2)no1,> 57,> 57,,
Cc1ccc(C(=O)Nc2ccc(S(=O)(=O)O)c3cc(S(=O)(=O)O)cc(S(=O)(=O)O)c23)cc1NC(=O)c1cccc(NC(=O)Nc2cccc(C(=O)Nc3cc(C(=O)Nc4ccc(S(=O)(=O)O)c5cc(S(=O)(=O)O)cc(S(=O)(=O)O)c45)ccc3C)c2)c1 [SURAMIN],3,,,
CN(C)c1cccc(NS(=O)(=O)c2ccc(NC(=O)Cc3ccc(Cl)c(Cl)c3)cc2)c1,5.8,11.6,> 80,> 80
